Test results from ChEMBL document CHEMBL3526071, “Predicting phenolic acid absorption in Caco-2 cells: a theoretical permeability model and mechanistic study” (Drug Metab Dispos, 2012).
Where a SMILES comes first, the peptide text is derived from it.

Key:
[1] = Apparent permeability across human Caco2 cells with high TEER resistance at 500 uM after 1 hr by HPLC-DAD analysis; assay type: ADME, cell-based; conditions: Caco-2
Method in brief: (§1)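 Caco-2 (passages 30–50) seeded at 6 × 10^4 cells/cm2 on 0.4-μm polycarbonate Transwell inserts and grown 21 days. Monolayer resistance varied by 15-min preincubation in HBSS pH 7.4 with 18 μM or 3.6 mM CaCl2. 500 μM compound added apically in HBSS at the same CaCl2. 1 h, 37°C, no stirring. TEER measured before and after, corrected for cell-free insert. Receiver quantified by HPLC-DAD. n = 3.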

[2] = Apparent permeability from apical to basolateral side in human Caco2 cells at 500 uM at pH 7.4 after 1 hr by HPLC-DAD analysis; assay type: ADME, cell-based; conditions: Caco-2, pH 7.4
Method in brief: (§2)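 Differentiated Caco-2 monolayers after 21+ days on Transwells, equilibrated 15 min in HBSS with 1.8 mM CaCl2, pH 7.4. 500 μM compound (from DMSO stock) in the donor, apical or basal. Both sides pH 7.4. 1 h at 37°C, 5% CO2. Receiver measured by HPLC-DAD with recovery correction. Papp calculated from receiver amount over time versus initial donor amount. Mean ± S.D., n = 3.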

[3] = 1-Octanol-water distribution coefficient, log D of the compound at pH 7.4 by shake flask method; assay type: physicochemical
[4] = Apparent permeability from basolateral to apical side in human Caco2 cells at 500 uM at pH 7.4 after 1 hr by HPLC-DAD analysis; assay type: ADME, cell-based; conditions: Caco-2, pH 7.4; method in brief: as §2
[5] = Efflux ratio of apparent permeability from basolateral to apical side over apical to basolateral side in human Caco2 cells at 500 uM after 1 hr by HPLC-DAD analysis; assay type: ADME, cell-based; conditions: Caco-2
[6] = Apparent permeability across human Caco2 cells with low TEER resistance at 500 uM after 1 hr by HPLC-DAD analysis; assay type: ADME, cell-based; conditions: Caco-2; method in brief: as §1
[7] = 1-Octanol-water distribution coefficient, log D of the compound at pH 7.4; assay type: physicochemical
[8] = Oral bioavailability in human; assay type: ADME, organism-based; conditions: in vivo
[9] = 1-octanol/water, read-out: logD

O=C(/C=C/c1ccc(O)c(O)c1)O[C@@H]1C[C@](O)(C(=O)O)C[C@@H](OC(=O)/C=C/c2ccc(O)c(O)c2)[C@H]1O
Papp at 1 h, 500 µM [1]: 0.05 ×10⁻⁶ cm/s | Papp A→B at 1 h, 500 µM [2]: 0.14 ×10⁻⁶ cm/s | logD [3]: -1.04 | Papp B→A at 1 h, 500 µM [4]: 0.72 ×10⁻⁶ cm/s | efflux ratio at 1 h, 500 µM [5]: 5.4 | Papp at 1 h, 500 µM [6]: 0.68 ×10⁻⁶ cm/s

CC(C)(C)S(=O)(=O)C[C@@H](Cc1ccccc1)C(=O)N[C@@H](Cc1cnc[nH]1)C(=O)N[C@@H](CC1CCCCC1)[C@@H](O)[C@@H](O)C1CC1
logD [7, 9]: 2.75

COc1ccc(/C=C/C(=O)O)cc1OC
Papp A→B at 1 h, 500 µM [2]: 19.9 ×10⁻⁶ cm/s | logD [3]: -1.01 | Papp B→A at 1 h, 500 µM [4]: 21.7 ×10⁻⁶ cm/s | efflux ratio at 1 h, 500 µM [5]: 1.1

CSc1ccc2ncn(/C=C/C(=O)O)c(=O)c2c1
logD [7, 9]: -1.05

COc1cc(/C=C/C(=O)O[C@@H]2C[C@](O)(C(=O)O)C[C@@H](O)[C@H]2O)ccc1O
Papp at 1 h, 500 µM [1]: 0.31 ×10⁻⁶ cm/s | Papp A→B at 1 h, 500 µM [2]: 0.25 ×10⁻⁶ cm/s | logD [3]: -2.79 | Papp B→A at 1 h, 500 µM [4]: 0.28 ×10⁻⁶ cm/s | efflux ratio at 1 h, 500 µM [5]: 1.1 | Papp at 1 h, 500 µM [6]: 1.7 ×10⁻⁶ cm/s

C=CCc1ccccc1OCC(O)CNC(C)C (centres undefined) [ALPRENOLOL]
logD [3]: 1.08

Cc1c(N(C)C)c(=O)n(-c2ccccc2)n1C [AMINOPYRINE]
bioavailability [8]: 100%

CC(=O)Oc1ccccc1C(=O)O [ASPIRIN]
bioavailability [8]: 100%

O=C(O)/C=C/c1ccc(O)c(O)c1 [CAFFEIC ACID]
Papp A→B at 1 h, 500 µM [2]: 1.4 ×10⁻⁶ cm/s | Papp B→A at 1 h, 500 µM [4]: 1.7 ×10⁻⁶ cm/s

O=C(/C=C/c1ccc(O)c(O)c1)O[C@@H]1C[C@](O)(C(=O)O)C[C@@H](O)[C@H]1O [CHLOROGENIC ACID]
Papp at 1 h, 500 µM [1]: 0.25 ×10⁻⁶ cm/s | Papp A→B at 1 h, 500 µM [2]: 0.38 ×10⁻⁶ cm/s | logD [3]: -3.05 | Papp B→A at 1 h, 500 µM [4]: 0.33 ×10⁻⁶ cm/s | Papp at 1 h, 500 µM [6]: 0.77 ×10⁻⁶ cm/s

CN/C(=N/CCSCc1nc[nH]c1C)NC#N [CIMETIDINE]
logD [7, 9]: -0.4

OC[C@H]1OC(O)[C@H](O)[C@@H](O)[C@@H]1O (some centres undefined) [DEXTROSE]
logD [7, 9]: -2.83

CNC[C@H](O)c1ccc(O)c(O)c1 [EPINEPHRINE]
logD [7, 9]: -2.59

CCOC(=O)C1=C(C)NC(C)=C(C(=O)OC)C1c1cccc(Cl)c1Cl (centres undefined) [FELODIPINE]
logD ([7]; octanol/water): 3.48

COc1cc(/C=C/C(=O)O)ccc1O [FERULATE]
Papp at 1 h, 500 µM [1]: 10.8 ×10⁻⁶ cm/s | Papp A→B at 1 h, 500 µM [2]: 10 ×10⁻⁶ cm/s | logD [3]: -1.19 | Papp B→A at 1 h, 500 µM [4]: 10.2 ×10⁻⁶ cm/s | efflux ratio at 1 h, 500 µM [5]: 1 | Papp at 1 h, 500 µM [6]: 11.2 ×10⁻⁶ cm/s

CC(C)n1c(/C=C/C(O)CC(O)CC(=O)O)c(-c2ccc(F)cc2)c2ccccc21 (centres undefined) [FLUVASTATIN]
logD [7, 9]: 1.09

NCC(=O)N1CCC[C@H]1C(=O)O [GLYCYL PROLINE] (H-Gly-Pro-OH)
logD [7, 9]: -3.32

COC1=CC(=O)C[C@@H](C)[C@]12Oc1c(Cl)c(OC)cc(OC)c1C2=O [GRISEOFULVIN]
logD [7, 9]: 2.47

N=C(N)NCC1COc2ccccc2O1 (centres undefined) [GUANOXAN]
logD [7, 9]: -0.83

N[C@@H](Cc1ccc(O)c(O)c1)C(=O)O [LEVODOPA]
logD ([7]; octanol/water): -1.22

OC[C@@H](O)[C@@H](O)[C@H](O)[C@H](O)CO [MANNITOL]
logD [7, 9]: -3.1 | bioavailability [8]: 16%

COCCc1ccc(OCC(O)CNC(C)C)cc1 (centres undefined) [METOPROLOL]
logD [3]: -0.24

COCC(=O)O[C@]1(CCN(C)CCCc2nc3ccccc3[nH]2)CCc2cc(F)ccc2[C@@H]1C(C)C [MIBEFRADIL]
logD ([7]; octanol/water): 3.66

Cc1ccnc2c1NC(=O)c1cccnc1N2C1CC1 [NEVIRAPINE]
logD [7, 9]: 1.81 | bioavailability [8]: > 90%

O=C1NC(=O)C(c2ccccc2)(c2ccccc2)N1 [PHENYTOIN]
logD [7, 9]: 2.5

CN1C(C(=O)Nc2ccccn2)=C(O)c2ccccc2S1(=O)=O [PIROXICAM]
logD [7, 9]: 0

CC(=O)Nc1ccc(OCC(O)CNC(C)C)cc1 (centres undefined) [PRACTOLOL]
logD [7, 9]: -1.4

COC(=O)c1ccccc1-c1c2ccc(=N)cc-2oc2cc(N)ccc12 [RHODAMINE123]
logD [7, 9]: 0.53

O=C(O)c1ccccc1O [SALICYLIC ACID]
logD [7, 9]: -1.44 | logD [3]: -2.34 | bioavailability [8]: 100%

CC(C)(C)NCC(O)COc1ccc(NC(=O)NC2CCCCC2)cc1 (centres undefined) [TALINOLOL]
logD [7, 9]: 1.1 | bioavailability [8]: 55%

CC(=O)CC(c1ccccc1)c1c(O)c2ccccc2oc1=O (centres undefined) [WARFARIN]
logD [7, 9]: 0.9
